This note sets out measurements from ChEMBL document CHEMBL1155804, “Brominated diterpenes with antibacterial activity from the red alga Sphaerococcus coronopifolius” (2008).

Common to all, as to assay type: functional
The test system of experiment [1] is Staphylococcus aureus. In words: Antibacterial activity against epidemic methicillin-resistant Staphylococcus aureus 15 after 18 hrs by MTT assay. In outline: (§1)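 Broth microdilution MIC in Mueller-Hinton broth supplemented to 20 mg/L Ca2+ and 10 mg/L Mg2+. Overnight cultures were adjusted in 0.9% saline to 5 × 10^5 cfu against a McFarland standard, and the sample was serially diluted in broth. Plates included growth, sterile and 3.125% DMSO controls and were incubated 18 h at 37 °C. MICs were determined in duplicate.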
In general terms: Tetrazolium assays rely on reduction of a dye to a coloured formazan, in cell work by metabolically active cells.

Experiment [2] deals with Staphylococcus aureus. In words: Antibacterial activity against Staphylococcus aureus 1199B overexpressing NorA efflux pump after 18 hrs by MTT assay. In outline:
as §1

Experiment [3] has as its system Staphylococcus aureus. In words: Antibacterial activity against epidemic methicillin-resistant Staphylococcus aureus 16 expressing mecA after 18 hrs by MTT assay. The procedure, abridged:
as §1

Experiment [4] has as its system Staphylococcus aureus. In words: Antibacterial activity against methicillin-resistant Staphylococcus aureus XU212 expressing TetK efflux pump after 18 hrs by MTT assay. The conditions noted are these: XU212, 18 h. The procedure, abridged: as §1
In experiment [5] the test system is Staphylococcus aureus. In words: Antibacterial activity against Staphylococcus aureus […] expressing MsrA macrolide efflux pump after 18 hrs by MTT assay. The procedure, abridged:
as §1

For experiment [6], the system named is Staphylococcus aureus. Description: Antibacterial activity against Staphylococcus aureus ATCC 25923 after 18 hrs by MTT assay. The following applies: ATCC 25923, 18 h. The procedure, abridged: as §1

SMILES strings stand for the structures. ≈ marks a conversion by molar mass, not a printed value.

As to `CC(C)[C@@H]1C[C@H](OO)C=C2[C@@H]3[C@](C)(O)[C@@H](O)C[C@H](Br)[C@@]3(C)CC[C@@]21CBr`, the MIC in experiment [1] amounted to 16 µg/mL (≈ 32.2 µM); in experiment [2] it was 16 µg/mL (≈ 32.2 µM); in experiment [3] it was 16 µg/mL (≈ 32.2 µM); in experiment [4] it was 16 µg/mL (≈ 32.2 µM); in experiment [5], 16 µg/mL (≈ 32.2 µM); in experiment [6], 32 µg/mL (≈ 64.5 µM).

For the compound `CC(C)[C@@H]1CC[C@H](O)[C@H]2[C@H]3[C@@](C)(C=CC(=O)[C@]3(C)O)CC[C@@]21CBr`, the MIC in experiment [1] worked out at 0.5 µg/mL (≈ 1.25 µM); in experiment [2], 0.5 µg/mL (≈ 1.25 µM); in experiment [3] it was 0.25 µg/mL (≈ 0.626 µM); in experiment [4] it was 1 µg/mL (≈ 2.5 µM); in experiment [5], 1 µg/mL (≈ 2.5 µM); in experiment [6], 0.5 µg/mL (≈ 1.25 µM).

As to `CC(C)[C@@H]1CC[C@H](O)[C@H]2[C@H]3[C@](C)(CC[C@@]21CBr)[C@@H](Br)CC(=O)[C@]3(C)O`, the MIC in experiment [1] came to 128 µg/mL (≈ 267 µM); in experiment [2], 32 µg/mL (≈ 66.6 µM); in experiment [3], 64 µg/mL (≈ 133 µM); in experiment [4] it was 32 µg/mL (≈ 66.6 µM); in experiment [5], 32 µg/mL (≈ 66.6 µM); in experiment [6], 32 µg/mL (≈ 66.6 µM).

Take `CC(C)[C@@H]1C[C@H](OO)C=C2[C@@H]3[C@](C)(O)[C@H](O)C[C@H](Br)[C@@]3(C)CC[C@@]21CBr`: the MIC in experiment [1] was 16 µg/mL (≈ 32.2 µM); in experiment [2] it was 16 µg/mL (≈ 32.2 µM); in experiment [3], 16 µg/mL (≈ 32.2 µM); in experiment [4] it was 16 µg/mL (≈ 32.2 µM); in experiment [5], 16 µg/mL (≈ 32.2 µM); in experiment [6] it was 32 µg/mL (≈ 64.5 µM).

Consider `CC(C)[C@@H]1C[C@H](O)C=C2[C@H]3[C@](C)(CC[C@@]21CBr)[C@@H](Br)CC[C@@]3(C)O`, for which the MIC in experiment [1], in experiment [2], in experiment [3], in experiment [4], in experiment [5] and in experiment [6] was 16 µg/mL (≈ 34.5 µM) each time.

As to `CCn1cc(C(=O)O)c(=O)c2cc(F)c(N3CCNCC3)cc21` [NORFLOXACIN], the minimal inhibitory concentration (MIC) in experiment [1] was found to be 0.5 µg/mL (≈ 1.57 µM); in experiment [2], 32 µg/mL (≈ 100 µM); in experiment [3], 128 µg/mL (≈ 401 µM); in experiment [4], 8 µg/mL (≈ 25.1 µM); in experiment [5], 1 µg/mL (≈ 3.13 µM); in experiment [6] it was 0.5 µg/mL (≈ 1.57 µM).

Turning to `CC(C)[C@@H]1CC[C@H](O)[C@H]2[C@H]3[C@](C)(CC[C@@]21CBr)[C@@H](Br)CC[C@]3(C)O`, the minimal inhibitory concentration (MIC) in experiment [1] was found to be 2 µg/mL (≈ 4.29 µM); in experiment [2] it was 1 µg/mL (≈ 2.14 µM); in experiment [3] it was 1 µg/mL (≈ 2.14 µM); in experiment [4] it was 2 µg/mL (≈ 4.29 µM); in experiment [5], 2 µg/mL (≈ 4.29 µM); in experiment [6], 2 µg/mL (≈ 4.29 µM).

Usually MIC stands for the lowest concentration that inhibits growth of the organism.
